From ChEMBL document CHEMBL3525900, “Pharmacokinetics, distribution, and metabolism of [14C]sunitinib in rats, monkeys, and humans” (Drug Metab Dispos, 2012)

Tests used:
Rattus norvegicus = experiment: Total drug recovery in female Sprague-Dawley rat at 15 mg/kg, po administered as single dose during 0 to 72 hrs by liquid scintillation counting; assay type: ADME, organism-based; design: dose 15 mg/kg, dosed compound name [14C]Sunitinib, route oral; conditions: in vivo
Spinal cord [1] = experiment: Drug concentration in female albino rat spinal cord assessed as radioactivity per gram of tissue at 20 mg/kg administered as single dose via gastric gavage measured after 3 hrs by autoradiographic analysis; assay type: ADME, organism-based; design: dose 20 mg/kg, dosed compound name [14C]Sunitinib; conditions: in vivo, po
Adrenal [2] = experiment: Drug concentration in male albino rat adrenal assessed as radioactivity per gram of tissue at 20 mg/kg administered as single dose via gastric gavage measured after 3 hrs by autoradiographic analysis; assay type: ADME, organism-based; design: dose 20 mg/kg, dosed compound name [14C]Sunitinib; conditions: in vivo, po
Adrenal [3] = experiment: Drug concentration in female albino rat adrenal assessed as radioactivity per gram of tissue at 20 mg/kg administered as single dose via gastric gavage measured after 24 hrs by autoradiographic analysis; assay type: ADME, organism-based; design: dose 20 mg/kg, dosed compound name [14C]Sunitinib; conditions: in vivo, po
Method in brief: (§1)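 Sprague Dawley (albino) rats, ca 7-8 weeks old, received a single gastric-gavage dose of [14C]sunitinib L-malate at 20 mg/kg (15 mg freebase/kg, 100 µCi/kg). One animal per sex killed by CO2 at 3, 6, 24, 72 and 168 h, then frozen in CO2/hexane. 30 µm sagittal sections were cut and freeze-dried. Radioactivity per gram quantified by whole-body autoradiography using regression against standards. LOQ 0.04–0.06 µg freebase equiv/g.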

Blood = experiment: Drug concentration in male albino rat blood assessed as radioactivity per gram of tissue at 20 mg/kg administered as single dose via gastric gavage measured after 6 hrs by autoradiographic analysis; assay type: ADME, organism-based; design: dose 20 mg/kg, dosed compound name [14C]Sunitinib; conditions: in vivo, po
[4] = Drug concentration in female Lister Hooded pigmented rat brown fat assessed as radioactivity per gram of tissue at 20 mg/kg administered as single dose via gastric gavage measured after 24 hrs by autoradiographic analysis; assay type: ADME, organism-based, Brown adipose tissue; design: dose 20 mg/kg, dosed compound name [14C]Sunitinib; conditions: in vivo, po
Method in brief: (§2)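 Lister Hooded (pigmented) rats, ca 7-8 weeks old, acclimated 7 days, given [14C]sunitinib L-malate by gastric gavage at 20 mg/kg (15 mg freebase/kg, 100 µCi/kg). One male and one female killed by CO2 at 24, 72, 168 and 336 h. Carcasses frozen in solid CO2/hexane and embedded in frozen cellulose. 30 µm sagittal cryosections were freeze-dried. Tissue radioactivity measured by quantitative whole-body autoradiography against calibration standards, with background subtracted.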

[5] = Drug concentration in male albino rat pituitary gland assessed as radioactivity per gram of tissue at 20 mg/kg administered as single dose via gastric gavage measured after 168 hrs by autoradiographic analysis; assay type: ADME, organism-based; design: dose 20 mg/kg, dosed compound name [14C]Sunitinib; conditions: in vivo, po
Spinal cord [6] = experiment: Drug concentration in male albino rat spinal cord assessed as radioactivity per gram of tissue at 20 mg/kg administered as single dose via gastric gavage measured after 6 hrs by autoradiographic analysis; assay type: ADME, organism-based; design: dose 20 mg/kg, dosed compound name [14C]Sunitinib; conditions: in vivo, po
Adrenal [7] = experiment: Drug concentration in female Lister Hooded pigmented rat adrenal assessed as radioactivity per gram of tissue at 20 mg/kg administered as single dose via gastric gavage measured after 168 hrs by autoradiographic analysis; assay type: ADME, organism-based; design: dose 20 mg/kg, dosed compound name [14C]Sunitinib; conditions: in vivo, po
Method in brief: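 Pigmented Lister Hooded rats, 7-8 weeks old, received [14C]sunitinib L-malate by gavage at 20 mg/kg (15 mg freebase/kg, 100 µCi/kg). One rat per sex was killed by CO2 at each of 24, 72, 168 and 336 h. Carcasses were frozen in solid CO2/hexane and cut into 30 µm sagittal sections, then freeze-dried. Tissue radioactivity was quantified by whole-body autoradiography calibrated against standards by regression (LOQ 0.04–0.06 µg eq/g).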

Thymus = experiment: Drug concentration in male albino rat thymus assessed as radioactivity per gram of tissue at 20 mg/kg administered as single dose via gastric gavage measured after 24 hrs by autoradiographic analysis; assay type: ADME, organism-based; design: dose 20 mg/kg, dosed compound name [14C]Sunitinib; conditions: in vivo, po
[8] = Drug concentration in female albino rat eye assessed as radioactivity per gram of tissue at 20 mg/kg administered as single dose via gastric gavage measured after 6 hrs by autoradiographic analysis; assay type: ADME, organism-based; design: dose 20 mg/kg, dosed compound name [14C]Sunitinib; conditions: in vivo, po
Method in brief: (§3)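 Sprague Dawley albino rats, ca 7-8 weeks old, dosed once by gastric gavage with [14C]sunitinib L-malate (15 mg freebase/kg, 100 µCi/kg). One male and one female killed by CO2 at 3, 6, 24, 72 and 168 h. Carcasses frozen in solid CO2/hexane, embedded and cut into 30 µm sagittal sections, then freeze-dried. Radioactivity quantified by whole-body autoradiography against standards by regression, background subtracted.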

Zone of skin = experiment: Drug concentration in male Lister Hooded pigmented rat abdomen skin assessed as radioactivity per gram of tissue at 20 mg/kg administered as single dose via gastric gavage measured after 72 hrs by autoradiographic analysis; assay type: ADME, organism-based; design: dose 20 mg/kg, dosed compound name [14C]Sunitinib; conditions: in vivo, po
Kidney [9] = experiment: Drug concentration in female albino rat kidney assessed as radioactivity per gram of tissue at 20 mg/kg administered as single dose via gastric gavage measured after 72 hrs by autoradiographic analysis; assay type: ADME, organism-based; design: dose 20 mg/kg, dosed compound name [14C]Sunitinib; conditions: in vivo, po; method in brief: as §3
Cynomolgus monkey = experiment: Terminal half life as total radioactivity in male cynomolgus monkey plasma at 6 mg/kg, po administered as single dose by LC/MS/MS analysis; assay type: ADME, organism-based, Macaca fascicularis; design: dose 6 mg/kg, dosed compound name [14C]Sunitinib, route oral; conditions: in vivo
[10] = Drug concentration in male albino rat thyroid gland assessed as radioactivity per gram of tissue at 20 mg/kg administered as single dose via gastric gavage measured after 3 hrs by autoradiographic analysis; assay type: ADME, organism-based; design: dose 20 mg/kg, dosed compound name [14C]Sunitinib; conditions: in vivo, po
Adrenal [11] = experiment: Drug concentration in female albino rat adrenal assessed as radioactivity per gram of tissue at 20 mg/kg administered as single dose via gastric gavage measured after 168 hrs by autoradiographic analysis; assay type: ADME, organism-based; design: dose 20 mg/kg, dosed compound name [14C]Sunitinib; conditions: in vivo, po; method in brief: as §1
Large intestine = experiment: Drug concentration in male Lister Hooded pigmented rat large intestine assessed as radioactivity per gram of tissue at 20 mg/kg administered as single dose via gastric gavage measured after 72 hrs by autoradiographic analysis; assay type: ADME, organism-based; design: dose 20 mg/kg, dosed compound name [14C]Sunitinib; conditions: in vivo, po
Liver = experiment: Drug concentration in male albino rat liver assessed as radioactivity per gram of tissue at 20 mg/kg administered as single dose via gastric gavage measured after 6 hrs by autoradiographic analysis; assay type: ADME, organism-based; design: dose 20 mg/kg, dosed compound name [14C]Sunitinib; conditions: in vivo, po
[12] = Drug concentration in male albino rat skeletal muscle assessed as radioactivity per gram of tissue at 20 mg/kg administered as single dose via gastric gavage measured after 24 hrs by autoradiographic analysis; assay type: ADME, organism-based; design: dose 20 mg/kg, dosed compound name [14C]Sunitinib; conditions: in vivo, po
Kidney [13] = experiment: Drug concentration in male albino rat kidney assessed as radioactivity per gram of tissue at 20 mg/kg administered as single dose via gastric gavage measured after 72 hrs by autoradiographic analysis; assay type: ADME, organism-based; design: dose 20 mg/kg, dosed compound name [14C]Sunitinib; conditions: in vivo, po
Stomach = experiment: Drug concentration in male albino rat stomach assessed as radioactivity per gram of tissue at 20 mg/kg administered as single dose via gastric gavage measured after 6 hrs by autoradiographic analysis; assay type: ADME, organism-based; design: dose 20 mg/kg, dosed compound name [14C]Sunitinib; conditions: in vivo, po
[14] = Drug concentration in female Lister Hooded pigmented rat lachrymal gland assessed as radioactivity per gram of tissue at 20 mg/kg administered as single dose via gastric gavage measured after 24 hrs by autoradiographic analysis; assay type: ADME, organism-based; design: dose 20 mg/kg, dosed compound name [14C]Sunitinib; conditions: in vivo, po; method in brief: as §2
Small intestine [15] = experiment: Drug concentration in male albino rat small intestine assessed as radioactivity per gram of tissue at 20 mg/kg administered as single dose via gastric gavage measured after 24 hrs by autoradiographic analysis; assay type: ADME, organism-based; design: dose 20 mg/kg, dosed compound name [14C]Sunitinib; conditions: in vivo, po
Kidney [16] = experiment: Drug concentration in female albino rat kidney assessed as radioactivity per gram of tissue at 20 mg/kg administered as single dose via gastric gavage measured after 24 hrs by autoradiographic analysis; assay type: ADME, organism-based; design: dose 20 mg/kg, dosed compound name [14C]Sunitinib; conditions: in vivo, po; method in brief: as §3
Small intestine [17] = experiment: Drug concentration in male Lister Hooded pigmented rat small intestine assessed as radioactivity per gram of tissue at 20 mg/kg administered as single dose via gastric gavage measured after 72 hrs by autoradiographic analysis; assay type: ADME, organism-based; design: dose 20 mg/kg, dosed compound name [14C]Sunitinib; conditions: in vivo, po
[18] = Drug concentration in female albino rat uterus assessed as radioactivity per gram of tissue at 20 mg/kg administered as single dose via gastric gavage measured after 24 hrs by autoradiographic analysis; assay type: ADME, organism-based; design: dose 20 mg/kg, dosed compound name [14C]Sunitinib; conditions: in vivo, po
[19] = Drug concentration in male Lister Hooded pigmented rat uveal tract assessed as radioactivity per gram of tissue at 20 mg/kg administered as single dose via gastric gavage measured after 24 hrs by autoradiographic analysis; assay type: ADME, organism-based; design: dose 20 mg/kg, dosed compound name [14C]Sunitinib; conditions: in vivo, po

Radiolabel recovery (Rattus norvegicus): 82.5% | Radiolabel recovery (Spinal cord [1]): 0.28 ugequiv | Radiolabel recovery (Adrenal [2]): 25.22 ugequiv | Radiolabel recovery (Adrenal [3]): 7.65 ugequiv | Radiolabel recovery (Blood): 0.84 ugequiv | Radiolabel recovery [4]: 0.73 ugequiv | Radiolabel recovery [5]: 0.76 ugequiv | Radiolabel recovery (Spinal cord [6]): 0.29 ugequiv | Radiolabel recovery (Adrenal [7]): 0.35 ugequiv | Radiolabel recovery (Thymus): 0.58 ugequiv | Radiolabel recovery [8]: 1.18 ugequiv | Radiolabel recovery (Zone of skin): 0.64 ugequiv | Radiolabel recovery (Kidney [9]): 0.39 ugequiv | beta t1/2 (Cynomolgus monkey): 222 h | Radiolabel recovery [10]: 18.4 ugequiv | Radiolabel recovery (Adrenal [11]): 0.33 ugequiv | Radiolabel recovery (Large intestine): 0.08 ugequiv | Radiolabel recovery (Liver): 10.7 ugequiv | Radiolabel recovery [12]: 0.16 ugequiv | Radiolabel recovery (Kidney [13]): 0.16 ugequiv | Radiolabel recovery (Stomach): 9.3 ugequiv | Radiolabel recovery [14]: 2.05 ugequiv | Radiolabel recovery (Small intestine [15]): 1.55 ugequiv | Radiolabel recovery (Kidney [16]): 4.79 ugequiv | Radiolabel recovery (Small intestine [17]): 0.07 ugequiv | Radiolabel recovery [18]: 0.96 ugequiv | Radiolabel recovery [19]: 18.79 ugequiv
SMILES: CCN(CC)CCNC(=O)c1c(C)[nH]c(/[14CH]=C2\C(=O)Nc3ccc(F)cc32)c1C.O=C(O)C[C@H](O)C(=O)O
